According to ChEMBL document CHEMBL1121608, “Modification of the 5' position of purine nucleosides. 2. Synthesis and some cardiovascular properties of adenosine-5'-(N-substituted)carboxamides” (J Med Chem, 1980):

Key:
[1] = Lethal dose in mice after intraperitoneal administration; type: toxicity, organism-based; details: mouse, in vivo, ip
How it was run: (§1)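 Male and female mice, three per dose group, were given the compound by the stated route in increments of 0.5 log doses. The LD50 was estimated as an approximate value.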

Canis familiaris [2] = assay: Total time in minutes elapsed from the initiation of the change until return to the pretest value of blood pressure in coronary sinus of anesthetized dog at intravenous dosage of 9 mg/kg; type: functional, Canis lupus familiaris
Canis familiaris [3] = assay: tested for the percent increase in aortic blood pressure (BP) in open chest anesthetized dog at intravenous dosage of 9.00 mg/kg; type: functional, Canis lupus familiaris, Artery
How it was run: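 Open-chest anesthetized dogs received intravenous doses. Aortic blood pressure was recorded as the change from control.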

Canis familiaris [4] = assay: Total time in minutes elapsed from the initiation of the change until return to the pretest value of oxygen partial pressure in coronary sinus of anesthetized dog at intravenous dosage of 9 mg/kg; type: functional, Canis lupus familiaris
How it was run: (§2)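 Open-chest anesthetized dogs given compound by intravenous injection. Coronary sinus PO2 was monitored, and duration was the total time in minutes from the onset of the change until return to the pretest value.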

Canis familiaris [5] = assay: tested for percent increase in coronary sinus partial pressure of oxygen (PO2) in open chest anesthetized dog at intravenous dosage of 9.00 mg/kg; type: functional, Canis lupus familiaris
[6] = Lethal dose in mice after peroral administration; type: toxicity, organism-based; details: mouse, in vivo, po; how it was run: as §1
Canis familiaris [7] = assay: Total time in minutes elapsed from the initiation of the change until return to the pretest value of heart rate in coronary sinus of anesthetized dog at intravenous dosage of 9 mg/kg; type: functional, Canis lupus familiaris
Canis familiaris [8] = assay: tested for the percent increase in heart rate (HR) in open chest anesthetized dog at intravenous dosage of 0.10 mg/kg; type: functional, Canis lupus familiaris; details: dose 0.1 mg/kg
Canis familiaris [9] = assay: Tested for the percent increase in aortic blood pressure (BP) in open chest anesthetized dog at intravenous dosage of 1.00 mg/kg; type: functional, Canis lupus familiaris, Artery
How it was run: (§3)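 Open-chest anesthetized dogs, compound given iv at the stated dose. Aortic blood pressure is reported as the change from the control (pre-dose) value. Other set-up follows the group's earlier cardiovascular protocol.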

Canis familiaris [10] = assay: Total time in minutes elapsed from the initiation of the change until return to the pretest value of heart rate in coronary sinus of anesthetized dog at intravenous dosage of 0.1 mg/kg; type: functional, Canis lupus familiaris
Canis familiaris [11] = assay: Total time in minutes elapsed from the initiation of the change until return to the pretest value of blood pressure in coronary sinus of anesthetized dog at intravenous dosage of 1 mg/kg; type: functional, Canis lupus familiaris
Canis familiaris [12] = assay: Total time in minutes elapsed from the initiation of the change until return to the pretest value of oxygen partial pressure in coronary sinus of anesthetized dog at intravenous dosage of 1 mg/kg; type: functional, Canis lupus familiaris; how it was run: as §2
Canis familiaris [13] = assay: Tested for percent increase in coronary sinus partial pressure of oxygen (PO2) in open chest anesthetized dog at intravenous dosage of 0.10 mg/kg; type: functional, Canis lupus familiaris; details: dose 0.1 mg/kg
Canis familiaris [14] = assay: Tested for the percent increase in aortic blood pressure (BP) in open chest anesthetized dog at intravenous dosage of 0.10 mg/kg; type: functional, Canis lupus familiaris, Artery; details: dose 0.1 mg/kg; how it was run: as §3
Canis familiaris [15] = assay: Total time in minutes elapsed from the initiation of the change until return to the pretest value of oxygen partial pressure in coronary sinus of anesthetized dog at intravenous dosage of 0.1 mg/kg; type: functional, Canis lupus familiaris
Canis familiaris [16] = assay: Total time in minutes elapsed from the initiation of the change until return to the pretest value of blood pressure in coronary sinus of anesthetized dog at intravenous dosage of 0.1 mg/kg; type: functional, Canis lupus familiaris
Canis familiaris [17] = assay: Total time in minutes elapsed from the initiation of the change until return to the pretest value of heart rate in coronary sinus of anesthetized dog at intravenous dosage of 1 mg/kg; type: functional, Canis lupus familiaris
Canis familiaris [18] = assay: Tested for the percent increase in coronary sinus partial pressure of oxygen (PO2) in open chest anesthetized dog at intravenous dosage of 1.00 mg/kg; type: functional, Canis lupus familiaris
Canis familiaris [19] = assay: Total time in minutes elapsed from the initiation of the change until return to the pretest value of oxygen partial pressure in coronary sinus of anesthetized dog at intravenous dosage of 0.01 mg/kg; type: functional, Canis lupus familiaris
Canis familiaris [20] = assay: Total time in minutes elapsed from the initiation of the change until return to the pretest value of blood pressure in coronary sinus of anesthetized dog at intravenous dosage of 0.01 mg/kg; type: functional, Canis lupus familiaris
Canis familiaris [21] = assay: Total time in minutes elapsed from the initiation of the change until return to the pretest value of heart rate in coronary sinus of anesthetized dog at intravenous dosage of 0.001 mg/kg; type: functional, Canis lupus familiaris
Canis familiaris [22] = assay: Tested for percent increase in coronary sinus partial pressure of oxygen (PO2) in open chest anesthetized dog at intravenous dosage of 0.01 mg/kg; type: functional, Canis lupus familiaris
Canis familiaris [23] = assay: Tested for the percent increase in aortic blood pressure (BP) in open chest anesthetized dog at intravenous dosage of 0.01 mg/kg; type: functional, Canis lupus familiaris, Artery; how it was run: as §3
Canis familiaris [24] = assay: Tested for percent increase in coronary sinus partial pressure of oxygen (PO2) in open chest anesthetized dog at intravenous dosage of 1.00 mg/kg; type: functional, Canis lupus familiaris
Canis familiaris [25] = assay: Tested for the percent increase in aortic blood pressure (BP) in open chest anesthetized dog at intravenous dosage of 10.00 mg/kg; type: functional, Canis lupus familiaris, Artery; how it was run: as §3
Canis familiaris [26] = assay: Total time in minutes elapsed from the initiation of the change until return to the pretest value of oxygen partial pressure in coronary sinus of anesthetized dog at intravenous dosage of 10 mg/kg; type: functional, Canis lupus familiaris; how it was run: as §2
Canis familiaris [27] = assay: Total time in minutes elapsed from the initiation of the change until return to the pretest value of heart rate in coronary sinus of anesthetized dog at intravenous dosage of 10 mg/kg; type: functional, Canis lupus familiaris
Canis familiaris [28] = assay: Tested for the percent increase in coronary sinus partial pressure of oxygen (PO2) in open chest anesthetized dog at intravenous dosage of 10.00 mg/kg; type: functional, Canis lupus familiaris
Canis familiaris [29] = assay: Total time in minutes elapsed from the initiation of the change until return to the pretest value of blood pressure in coronary sinus of anesthetized dog at intravenous dosage of 10 mg/kg; type: functional, Canis lupus familiaris
Canis familiaris [30] = assay: Tested for the percent increase in coronary sinus partial pressure of oxygen (PO2) in open chest anesthetized dog at intravenous dosage of 5.00 mg/kg; type: functional, Canis lupus familiaris
Canis familiaris [31] = assay: Total time in minutes elapsed from the initiation of the change until return to the pretest value of oxygen partial pressure in coronary sinus of anesthetized dog at intravenous dosage of 5 mg/kg; type: functional, Canis lupus familiaris; how it was run: as §2
Canis familiaris [32] = assay: Total time in minutes elapsed from the initiation of the change until return to the pretest value of heart rate in coronary sinus of anesthetized dog at intravenous dosage of 5 mg/kg; type: functional, Canis lupus familiaris
Canis familiaris [33] = assay: Total time in minutes elapsed from the initiation of the change until return to the pretest value of blood pressure in coronary sinus of anesthetized dog at intravenous dosage of 5 mg/kg; type: functional, Canis lupus familiaris
Canis familiaris [34] = assay: Total time in minutes elapsed from the initiation of the change until return to the pretest value of blood pressure in coronary sinus of anesthetized dog at intravenous dosage of 0.10 mg/kg; type: functional, Canis lupus familiaris; details: dose 0.1 mg/kg
How it was run: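 Open-chest anesthetized dogs were given the compound intravenously. Duration is the total minutes from the start of the change until return to the pretest value. Blood pressure was recorded as change from control.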

Canis familiaris [35] = assay: Total time in minutes elapsed from the initiation of the change until return to the pretest value of heart rate in coronary sinus of anesthetized dog at intravenous dosage of 0.01 mg/kg; type: functional, Canis lupus familiaris
Canis familiaris [36] = assay: Tested for the percent increase in coronary sinus partial pressure of oxygen (PO2) in open chest anesthetized dog at intravenous dosage of 0.10 mg/kg; type: functional, Canis lupus familiaris; details: dose 0.1 mg/kg
Canis familiaris [37] = assay: Total time in minutes elapsed from the initiation of the change until return to the pretest value of oxygen partial pressure in coronary sinus of anesthetized dog at intravenous dosage of 0.10 mg/kg; type: functional, Canis lupus familiaris; details: dose 0.1 mg/kg
Canis familiaris [38] = assay: Tested for the percent increase in aortic blood pressure (BP) in open chest anesthetized dog at intravenous dosage of 2.00 mg/kg; type: functional, Canis lupus familiaris, Artery; how it was run: as §3
Canis familiaris [39] = assay: Total time in minutes elapsed from the initiation of the change until return to the pretest value of blood pressure in coronary sinus of anesthetized dog at intravenous dosage of 2 mg/kg; type: functional, Canis lupus familiaris
Canis familiaris [40] = assay: Tested for percent increase in coronary sinus partial pressure of oxygen (PO2) in open chest anesthetized dog at intravenous dosage of 2.00 mg/kg; type: functional, Canis lupus familiaris
Canis familiaris [41] = assay: Total time in minutes elapsed from the initiation of the change until return to the pretest value of heart rate in coronary sinus of anesthetized dog at intravenous dosage of 2 mg/kg; type: functional, Canis lupus familiaris
Canis familiaris [42] = assay: Total time in minutes elapsed from the initiation of the change until return to the pretest value of oxygen partial pressure in coronary sinus of anesthetized dog at intravenous dosage of 2 mg/kg; type: functional, Canis lupus familiaris; how it was run: as §2

## Nc1ncnc2c1ncn2C1O[C@H](C(=O)NCC(O)COc2cccc3ccccc23)[C@@H](O)[C@H]1O (stereo partly drawn)
[1]
  LD50: > 300 mg/kg
Canis familiaris [2]
  Duration: 7 min
Canis familiaris [3]
  BP: 8 mmHg
Canis familiaris [4]
  Duration: 18 min
Canis familiaris [5]
  PO2: 152%
[6]
  LD50: > 300 mg/kg
Canis familiaris [7]
  Duration: 12 min

## C#CCNC(=O)[C@H]1OC(n2cnc3c(N)ncnc32)[C@H](O)[C@@H]1O (stereo partly drawn)
[1]
  LD50: 200 mg/kg
Canis familiaris [8]
  HR: 13%
Canis familiaris [9]
  BP: 40%
Canis familiaris [10]
  Duration: 60 min
Canis familiaris [11]
  Duration: 180 min
Canis familiaris [12]
  Duration: 180 min
Canis familiaris [13]
  PO2: 50%
Canis familiaris [14]
  BP: 5%
Canis familiaris [15]
  Duration: 70 min
Canis familiaris [16]
  Duration: 70 min
[6]
  LD50: > 1000 mg/kg
Canis familiaris [17]
  Duration: 82 min
Canis familiaris [18]
  PO2: 133%

## Nc1c2ncn(C3O[C@H](C(=O)NC4CC4)[C@@H](O)[C@H]3O)c2nc[n+]1[O-] (stereo partly drawn)
Canis familiaris [19]
  Duration: 75 min
Canis familiaris [20]
  Duration: 60 min
Canis familiaris [21]
  Duration: 60 min
Canis familiaris [22]
  PO2: 66%
Canis familiaris [23]
  BP: 15%

## CCN(CC)CCNC(=O)[C@H]1OC(n2cnc3c(N)ncnc32)[C@H](O)[C@@H]1O (stereo partly drawn)
[1]
  LD50: 50 mg/kg
Canis familiaris [24]
  PO2: 57%
Canis familiaris [9]
  BP: 0%
Canis familiaris [25]
  BP: 7%
Canis familiaris [26]
  Duration: 60 min
Canis familiaris [11]
  Duration: 0 min
Canis familiaris [12]
  Duration: 6 min
[6]
  LD50: > 1000 mg/kg
Canis familiaris [27]
  Duration: 60 min
Canis familiaris [28]
  PO2: 25%
Canis familiaris [17]
  Duration: 0 min
Canis familiaris [29]
  Duration: 22 min

## Nc1ncnc2c1ncn2C1O[C@H](C(=O)NCCc2ccccc2)[C@@H](O)[C@H]1O (stereo partly drawn)
[1]
  LD50: 500 mg/kg
Canis familiaris [30]
  PO2: 44%
Canis familiaris [24]
  PO2: 9%
Canis familiaris [9]
  BP: 11%
Canis familiaris [11]
  Duration: 1 min
Canis familiaris [12]
  Duration: 25 min
Canis familiaris [31]
  Duration: 60 min
[6]
  LD50: > 1000 mg/kg
Canis familiaris [32]
  Duration: 6 min
Canis familiaris [33]
  Duration: 60 min
Canis familiaris [17]
  Duration: 18 min

## Nc1ncnc2c1ncn2C1O[C@H](C(=O)NCCO)[C@@H](O)[C@H]1O (stereo partly drawn)
[1]
  LD50: 2 mg/kg
Canis familiaris [10]
  Duration: 15 min
Canis familiaris [19]
  Duration: 90 min
Canis familiaris [34]
  Duration: 240 min
Canis familiaris [20]
  Duration: 90 min
Canis familiaris [22]
  PO2: 75%
Canis familiaris [35]
  Duration: 42 min
Canis familiaris [36]
  PO2: 163%
[6]
  LD50: 5 mg/kg
Canis familiaris [37]
  Duration: 240 min

## Nc1ncnc2c1ncn2[C@@H]1O[C@H](CO)[C@@H](O)[C@H]1O [ADENOSINE]
Canis familiaris [38]
  BP: 60 mmHg
Canis familiaris [39]
  Duration: 2 min
Canis familiaris [40]
  PO2: 200%
Canis familiaris [41]
  Duration: 4 min
Canis familiaris [42]
  Duration: 2 min
